This note sets out measurements from ChEMBL document CHEMBL4382230, “Structure-activity relationships, biological evaluation and structural studies of novel pyrrolonaphthoxazepines as antitumor agents” (Eur J Med Chem, 2019).

Data set [1] has as its system HL-60. In words: Cell cycle arrest in human HL60 cells assessed as accumulation of cells at G2/M phase at 10 uM after 24 hrs by propidium iodide staining-based flow cytometric analysis. Format: functional. The gist of the method: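 HL-60 exposed to 10 μM for 24 h, vehicle 0.1% DMSO. Cells plated at 2×10^5 cells/mL, stained in PBS with 0.1% sodium citrate, 0.1% NP40 and propidium iodide for 30 min at room temperature in the dark. DNA content by flow cytometry; G2/M fraction reported.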

In data set [2] the test system is HL-60. The data set can be described thus: Cytotoxicity against human HL60 cells assessed as reduction in cell viability after 72 hrs by alamar blue assay. Format: functional, cell-based. Particulars: HL-60, 72 h. The gist of the method: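 HL-60 at 300,000 cells/ml treated in triplicate with compound or vehicle (0.1% v/v DMSO) for 72 h. Cells then incubated in 10% (v/v) AlamarBlue and fluorescence read at excitation 544 nm, emission 590 nm. IC50 is the mean of at least three separate determinations.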
(In general: Resazurin is reduced to fluorescent resorufin, in cell work by metabolically active cells.)

Data set [3] can be described thus: Solubility of compound in pH 7.4 aqueous solution after 12 hrs by HPLC analysis. It counts as physicochemical. The gist of the method: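 Water solubility at pH 7.4 measured by HPLC analysis.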
Data set [4] is described as follows: Ratio of IC50 for human A2780AD cells to IC50 for human A2780 cells. It counts as functional. The gist of the method:
(§1)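 Relative resistance: IC50 in the P-gp overexpressing resistant line divided by IC50 in the parental line. Both IC50s came from the 48 h MTT assay (serial dilutions, absorbance at 595/690 nm, log-dose response curves, three independent assays).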

Data set [5] in a line: Cytotoxicity against human A2780AD cells after 48 hrs by MTT assay. It counts as functional, cell-based. The gist of the method: (§2)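 Cells seeded at 12,000 to 17,000 per well depending on line, incubated overnight, then given serial dilutions of ligand for 48 h. MTT at 2.5 mg/mL added for 4 h at 37 °C, formazan solubilized overnight (10% SDS, 45% dimethylformamide, pH 5.5), absorbance read at 595/690 nm. IC50 from log-dose response curves; mean ± SE of three independent assays.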
(Tetrazolium dyes change colour on reduction, which living cells bring about.)

Data set [6] deals with NIH3T3. In words: Cytotoxicity against mouse NIH/3T3 cells harboring MDR G185 after 48 hrs by MTT assay. Format: functional, cell-based. The conditions noted are these: NIH3T3, 48 h. The gist of the method: as §2
For data set [7], the system named is NIH3T3. In words: Cytotoxicity against mouse NIH/3T3 cells after 48 hrs by MTT assay. Format: cell-based. The conditions noted are these: NIH3T3, 48 h. The gist of the method: as §2
The nature of data set [8]: Ratio of IC50 for mouse NIH/3T3 cells harboring MDR G185 to IC50 for mouse NIH/3T3 cells. The gist of the method:
as §1

Data set [9] deals with A2780. The data set can be described thus: Cytotoxicity against human A2780 cells after 48 hrs by MTT assay. Format: functional, cell-based. The conditions noted are these: A2780, 48 h. The gist of the method:
as §2

For data set [10], the system named is GISTT1. In words: Cytotoxicity against human GISTT1 cells assessed as reduction in cell viability at 1 uM after 48 hrs by alamar blue assay. It counts as functional, cell-based. The gist of the method:
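GIST-T1 seeded at 4000 cells/well, exposed to 1 or 10 μM for 48 h; viability read by AlamarBlue.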

In data set [11] the test system is B16-F1. The data set can be described thus: Cytotoxicity against mouse B16-F1 cells assessed as reduction in cell survival at 0.1 to 10 uM after 18 hrs by MTT assay. It counts as functional, cell-based. The gist of the method:
(§3)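 Seeded at 2,500 cells/well in medium with 10% serum. After adhesion, exposed to 0.1, 1 and 10 μM in medium with 5% serum for 18 h. Medium then replaced with fresh medium containing 1.2 mM MTT for 4 h; formazan dissolved in DMSO, absorbance at 540 nm. Results given as % of basal response.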

Data set [12] deals with A549. The data set can be described thus: Cytotoxicity against human A549 cells assessed as reduction in cell survival at 0.1 to 10 uM after 18 hrs by MTT assay. It counts as functional, cell-based. The gist of the method: as §3
In data set [13] the test system is PC-9. In words: Cytotoxicity against human PC9 cells assessed as reduction in cell survival at 0.1 to 10 uM after 18 hrs by MTT assay. It counts as functional, cell-based. The gist of the method:
as §3

Data set [14] relates to B16-F10. The data set can be described thus: Cytotoxicity against mouse B16F10 cells assessed as reduction in cell survival at 0.1 to 10 uM after 18 hrs by MTT assay. Format: functional, cell-based. The gist of the method: as §3
Data set [15] concerns HCC827. In words: Cytotoxicity against human HCC827 cells assessed as reduction in cell survival at 0.1 to 10 uM after 50 to 60 hrs by MTT assay. It counts as functional, cell-based.
Data set [16] has as its system HCC827. In words: Cytotoxicity against human HCC827 cells assessed as reduction in cell survival at 0.1 to 10 uM after 18 hrs by MTT assay. Format: functional, cell-based. The gist of the method: as §3
In data set [17] the target is T1, Tubulin (Homo sapiens) (UniProt P68371+Q9H4B7+P0DPH7+P68366+Q13509+Q71U36+P04350+Q3ZCM7+P07437+P68363+Q9BQE3+Q6PEY2+Q13885+Q9BVA1+Q9BUF5). In words: Inhibition of tubulin (unknown origin) polymerization at 27.5 uM measured over 70 mins by turbidity method. Format: protein-complex assay. The gist of the method:
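Tubulin at 25 µM in GAB buffer (10 mM sodium phosphate, 30% glycerol, 1 mM EGTA, 6 mM MgCl2, 1 mM GTP, pH 6.7) with 27.5 µM compound or DMSO vehicle. Turbidity is read at 355 nm for 70 min at 37 °C. Data are normalized to the initial stable absorbance plateau to correct for compound absorbance.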

In data set [18] the test system is NB-4. In words: Cell cycle arrest in human NB4 cells assessed as accumulation of cells at G1 phase after 24 hrs by propidium iodide staining-based flow cytometric analysis. It counts as functional. The gist of the method: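 NB4 cultured at 37 °C, 5% CO2 in RPMI-1640 with 10% heat-inactivated FBS. Treated at 50 and 100 nM, 1 and 10 μM for 24 h. Cells fixed/permeabilized in 70% ethanol overnight at 4 °C, then given RNase and 20 μg/ml PI for 30 min. Doublets excluded, 20,000 events per sample; cell-cycle phase distribution analysed.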

In data set [19] the target is T1, Tubulin (Homo sapiens). In words: Binding affinity to tubulin (unknown origin) by analytical ultracentrifugation.
Data set [20] in a line: Apparent solubility of compound in sodium phosphate buffer at 15 uM after 20 mins. Format: physicochemical.
Data set [21] relates to NB-4. The data set can be described thus: Induction of differentiation in human NB4 cells at 500 nM after 24 hrs in presence of ATRA by CD11c staining-based flow cytometric analysis. Format: functional, cell-based. The gist of the method:
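NB4 exposed to 0.5 μM compound together with 1 μM ATRA for 24 h. Cells stained with PE-conjugated CD11c (mouse IgG1-PE control) for 1 h at 4 °C in the dark, washed, resuspended in PBS with propidium iodide (0.25 μg/mL), then analysed by flow cytometry. Biological triplicates, mean ± S.E.M.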

The target in data set [22] is T1, Tubulin (Homo sapiens). In words: Displacement of podophyllotoxin from tubulin (unknown origin) by ultracentrifugation method. Format: protein-complex assay.

≈ marks a conversion by molar mass, not a printed value. Calls of active or inactive are those of the source. The calls are words filed in the database; no cut-off is given here.

For `CC(=O)NC1=C(c2cccc3ccccc23)Oc2cc3ccccc3cc2-n2cccc21`, the outcome in [1] was Active.
`O=C1c2cccn2-c2cc3ccccc3cc2OC1c1cccc2ncccc12` (configuration not stated): the IC50 (as a rule, the concentration that inhibits the measured activity by half) in data set [2] worked out at 2770 nM.
As for `COC(=O)Nc1nc2ccc(C(=O)c3cccs3)cc2[nH]1` [NOCODAZOLE], the solubility (as a rule, the concentration that dissolves in the medium under given conditions) at 12 h in data set [3] was below 1000 µg/mL.
As to `CC[C@]1(O)C[C@@H]2CN(CCc3c([nH]c4ccccc34)[C@@](C(=O)OC)(c3cc4c(cc3OC)N(C)[C@H]3[C@@](O)(C(=O)OC)[C@H](OC(C)=O)[C@]5(CC)C=CCN6CC[C@]43[C@@H]65)C2)C1` [VINBLASTINE], the “Ratio IC50” value was 88 in data set [4] and 70.4 in data set [8]. The IC50 in data set [5] came out at 44 nM; in data set [6], 70.4 nM; in [7], 1 nM; in data set [9] it was 0.5 nM.
Regarding `CN(C)C(=O)OC1=C(c2cccc3cccnc23)Oc2cc3ccccc3cc2-n2cccc21`, the result in [10] was Active. The IC50 in data set [2] came out at 300 nM.
As to `CC(=O)O[C@H]1C(=O)[C@@]2(C)[C@H]([C@H](OC(=O)c3ccccc3)[C@]3(O)C[C@H](OC(=O)[C@H](O)[C@@H](NC(=O)c4ccccc4)c4ccccc4)C(C)=C1C3(C)C)[C@]1(OC(C)=O)CO[C@@H]1C[C@@H]2O` [PACLITAXEL], the “Ratio IC50” value came out at 212.12 in data set [4] and 195 in [8]. Further, the IC50 was found to be 700 nM in data set [5], 4880 nM in data set [6], 25 nM in [7] and 3.3 nM in data set [9].
`CC(=O)OC1=C(c2cnc3ccccc3c2)Oc2cc3ccccc3cc2-n2cccc21`: the outcome in [11], in [12], in data set [13], in data set [14], in data set [15] and in data set [16] was inactive. Further, in data set [2], the half-maximal inhibitory concentration (IC50) was determined as 6460 nM. The outcome in data set [1] was Active.
Turning to `O=C1c2cccn2-c2cc3ccccc3cc2OC1c1cccc2cccnc12` (configuration not stated), the IC50 in data set [2] is 1080 nM.
As to `CC(=O)OC1=C(c2cccc3cccnc23)Oc2cc3ccccc3cc2-n2cccc21`, the result in data set [10], in [11], in [12], in data set [1], in data set [13] and in data set [14] was Active. For the same compound, the result in data set [21] and in data set [16] was Active. The inhibition result in data set [17] and in data set [22] was “Active” throughout. The “Ratio IC50” value in data set [4] worked out at 1.03; in data set [8], 2. The half-inhibitory concentration (IC50) in [5] worked out at 79 nM; in data set [6], 68 nM; in data set [7], 34 nM; in data set [2], 263 nM; in data set [9], 76 nM. The Activity result in [18] was “Dose-dependent effect”. In [19], this compound had a Kb of 115 ×10⁷ /M. Besides, the solubility at 20 min, 15 µM in [20] worked out at 0.36 µM (≈ 0.151 µg/mL). The result in data set [15] was inactive.
As for `CCc1ccc2cccc(C3=C(OC(=O)N(CC)CC)c4cccn4-c4cc5ccccc5cc4O3)c2n1`, the outcome in [1] was Active.
As to `CCN(CC)CCCC(C)NC(=O)OC1=C(c2cccc3ccccc23)Oc2cc3ccccc3cc2-n2cccc21` (configuration not stated), the outcome in data set [1] was Active.
Turning to `CC(=O)OC1=C(c2cccc3cnccc23)Oc2cc3ccccc3cc2-n2cccc21`, the inhibition result in data set [17] and in data set [22] was “Active” in each case. Also, the “Ratio IC50” value in [4] came to 2.69; in data set [8] it was 2.33. In addition, the IC50 in data set [5] stood at 810 nM; in [6], 876 nM; in data set [7] it was 375 nM; in data set [9], 301 nM. The same compound returned a Kb in data set [19] of 16 ×10⁷ /M. The solubility at 20 min, 15 µM in [20] worked out at 0.22 µM (≈ 0.0921 µg/mL).
Consider `CCN(CC)CCCC(C)NC(=O)OC1=C(c2cccc3cccnc23)Oc2cc3ccccc3cc2-n2cccc21` (configuration not stated), for which the inhibition result in data set [17] and in [22] was “Active” in each case. The figures for the “Ratio IC50” value in data set [4] and in data set [8] were 0.71 and 1.08, respectively. In addition, the IC50 in data set [5] was 1350 nM; in data set [6], 2500 nM; in data set [7] it was 2300 nM; in data set [9] it was 1900 nM. For the same compound, the outcome in data set [1] was Active. In data set [19], this compound yielded a Kb of 114 ×10⁷ /M. In addition, the solubility at 20 min, 15 µM in [20] came out at 2.89 µM (≈ 1.62 µg/mL).
Consider `CCN(CC)C(=O)OC1=C(c2cccc3cccnc23)Oc2cc3ccccc3cc2-n2cccc21`, for which, in data set [2], the half-inhibitory concentration (IC50) was 4580 nM.
With `COc1cc2c(c(OC)c1OC)-c1ccc(OC)c(=O)cc1[C@@H](NC(C)=O)CC2` [COLCHICINE], the figures for the “Ratio IC50” value in [4] and in [8] were 38.2 and 44.7, respectively. Besides, the IC50 in data set [5] amounted to 500 nM; in data set [6], 1120 nM; in data set [7], 25 nM; in [9], 13.1 nM.
